Data as given in ChEMBL document CHEMBL1131259, “Synthesis and evaluation of diphenyl phosphonate esters as inhibitors of the trypsin-like granzymes A and K and mast cell tryptase” (J Med Chem, 1998).
The source made the active and inactive calls. The rule behind the calls is not given here.

How the values were obtained:
[1] = molecular target: T1, Granzyme K (Rattus norvegicus) (UniProt P49864); assay: Inhibition of rat granzyme K
T1 sequence (whole entry): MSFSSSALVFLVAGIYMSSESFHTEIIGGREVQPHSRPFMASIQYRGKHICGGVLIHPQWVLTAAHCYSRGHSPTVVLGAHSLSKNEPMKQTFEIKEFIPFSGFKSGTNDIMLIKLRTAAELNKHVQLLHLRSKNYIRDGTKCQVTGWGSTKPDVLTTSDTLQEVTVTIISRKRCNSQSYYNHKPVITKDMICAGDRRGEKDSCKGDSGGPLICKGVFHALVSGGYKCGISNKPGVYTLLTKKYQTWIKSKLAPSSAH
Summary of the method: (§1)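 Native rat granzyme K, purified by size-exclusion in 1 M NaCl then MonoS cation exchange. Incubated with inhibitor (1.0–450 μM) at 25 °C in 0.1 M Hepes, 0.01 M CaCl2, pH 7.5 (7.1% DMSO). Timed aliquots were read for residual activity on Cbz-Arg-SBzl with DTNB at 405 nm. k_obs came from ln vt/vo vs time, one or two per inhibitor. For no-inhibition lines, none was seen after 25 min.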

Tryptase (Homo sapiens) [2] = molecular target: T2, Tryptase (Homo sapiens) (UniProt Q9BZJ3+Q15661+Q9NRR2); assay: Inhibition of mast cell tryptase; format: protein assay
Summary of the method: (§2)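 Human lung mast cell tryptase, high-molecular-weight form, heparin-free, active sites titrated with MUGB. Incubated with inhibitor at 25 °C in 0.1 M Hepes, 10% glycerol, 10 mM heparin, pH 7.5 (7.1% DMSO). […] DMSO controls were run.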

[3] = molecular target: T3, Granzyme A (Rattus norvegicus) (UniProt Q8CJF4); assay: Inhibition of rat granzyme A.
T3 sequence (whole entry): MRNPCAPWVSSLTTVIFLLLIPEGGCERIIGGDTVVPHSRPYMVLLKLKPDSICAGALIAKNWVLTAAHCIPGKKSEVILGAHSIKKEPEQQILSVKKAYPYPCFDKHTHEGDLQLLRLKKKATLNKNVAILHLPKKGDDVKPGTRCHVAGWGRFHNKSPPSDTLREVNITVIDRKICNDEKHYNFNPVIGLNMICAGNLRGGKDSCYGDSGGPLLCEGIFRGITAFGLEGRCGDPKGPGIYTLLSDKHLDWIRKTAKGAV
Summary of the method: (§3)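 Recombinant human and rat granzyme A, incubated with inhibitor (1.0–450 μM) at 25 °C in 0.1 M Hepes, 0.01 M CaCl2, pH 7.5 (7.6% DMSO). Timed aliquots were read for residual activity on Cbz-Arg-SBzl with DTNB at 405 nm. k_obs came from ln vt/vo vs time over 5–10 points and 2–3 half-lives, two k_obs per inhibitor. DMSO controls were run.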

[4] = molecular target: T4, Granzyme A (Homo sapiens) (UniProt P12544); assay: Inhibition of human granzyme A; summary of the method: as §3
T4 sequence (whole entry): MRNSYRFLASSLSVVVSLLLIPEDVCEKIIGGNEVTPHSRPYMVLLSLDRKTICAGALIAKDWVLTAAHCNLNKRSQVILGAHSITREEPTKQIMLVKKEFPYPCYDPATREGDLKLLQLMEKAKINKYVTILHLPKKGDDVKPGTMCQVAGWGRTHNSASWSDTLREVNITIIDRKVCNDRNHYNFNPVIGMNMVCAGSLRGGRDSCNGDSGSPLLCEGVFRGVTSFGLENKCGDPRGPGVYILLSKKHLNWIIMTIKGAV

[5] = molecular target: T5, Serine protease 1 (Bos taurus) (UniProt P00760); assay: Inhibition of bovine trypsin
T5 sequence (whole entry): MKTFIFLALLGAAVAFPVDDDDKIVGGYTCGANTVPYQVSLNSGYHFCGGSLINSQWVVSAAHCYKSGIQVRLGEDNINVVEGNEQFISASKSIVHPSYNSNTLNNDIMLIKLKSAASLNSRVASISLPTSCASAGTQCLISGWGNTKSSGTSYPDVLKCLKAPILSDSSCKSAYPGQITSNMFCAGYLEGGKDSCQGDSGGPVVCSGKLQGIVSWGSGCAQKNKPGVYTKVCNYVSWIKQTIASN
Summary of the method: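 Irreversible inhibition assayed by incubation at 25 °C in 0.1 M Hepes, 0.01 M CaCl2, pH 7.5 (2% DMSO), inhibitor 1.0–450 μM. Timed aliquots were read for residual activity on Cbz-Arg-SBzl with DTNB at 410 nm. Pseudo-first-order k_obs came from ln vt/vo vs time, using 5–10 points over 2–3 half-lives, three k_obs per inhibitor. DMSO-only controls were run. For no-inhibition lines, none was seen after 25 min.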

[6] = molecular target: T1, Granzyme K (Rattus norvegicus); assay: Compound was evaluated to inhibit rat granzyme K; No inhibition; summary of the method: as §1
Tryptase (Homo sapiens) [7] = molecular target: T2, Tryptase (Homo sapiens); assay: Compound was evaluated to inhibit mast cell tryptase; No inhibition; format: protein assay; summary of the method: as §2

| SMILES | kobs/[I] (second-order inactivation rate constant) [1] [M⁻¹ s⁻¹] | kobs/[I] (second-order inhibition rate constant) (Tryptase (Homo sapiens) [2]) [M⁻¹ s⁻¹] | K obs / 1 [3] [M⁻¹ s⁻¹] | kobs/[I] (second-order inactivation rate constant) [4] [M⁻¹ s⁻¹] | K obs / 1 [5] [M⁻¹ s⁻¹] | K obs / 1 [6] | K obs / 1 (Tryptase (Homo sapiens) [7]) |
| --- | --- | --- | --- | --- | --- | --- | --- |
| N=C(N)c1ccc(C(NC(=O)/C=C/c2ccccc2)P(=O)(Oc2ccccc2)Oc2ccccc2)cc1 (stereo not drawn) | 3 | 0.3 | 340 | 400 | 110 |  |  |
| NC(N)c1ccc(C(NC(=O)c2ccccc2Oc2ccccc2)P(=O)(Oc2ccccc2)Oc2ccccc2)cc1 (stereo not drawn) | 1 | 0.4 | 340 | 540 | 670 |  |  |
| N=C(N)c1ccc(C(NC(=O)CCC(=O)O)P(=O)(Oc2ccccc2)Oc2ccccc2)cc1 (stereo not drawn) | 0.3 | 0.2 |  | 857 | 45 |  |  |
| C[C@H](NC(=O)OCc1ccccc1)C(=O)N[C@H](C)C(=O)N[C@@H](C)C(=O)NC(c1ccc(C(N)N)cc1)P(=O)(Oc1ccccc1)Oc1ccccc1 (stereo partly drawn) | 7 | 2 | 590 | 730 | 1780 |  |  |
| NCCCCCC(NC(=O)OCc1ccccc1)P(=O)(Oc1ccccc1)Oc1ccccc1 (stereo not drawn) | 1.1 | 0.7 |  | 23 | 21 |  |  |
| C[C@H](NC(=O)[C@@H](C)NC(=O)CCC(=O)O)C(=O)NC(c1ccc(C(=N)N)cc1)P(=O)(Oc1ccccc1)Oc1ccccc1 (stereo partly drawn) | 0.3 | 0.7 |  | 260 | 640 |  |  |
| CC(C)(C)OC(=O)N[C@H](Cc1ccccc1)C(=O)N1CCC[C@H]1C(=O)NC(c1ccc(C(N)N)cc1)P(=O)(Oc1ccccc1)Oc1ccccc1 (stereo partly drawn) | 56 | 0.4 |  | 170 | 130 |  |  |
| N=C(N)c1ccc(C(NC(=O)/C=C/c2cccs2)P(=O)(Oc2ccccc2)Oc2ccccc2)cc1 (stereo not drawn) | 4 | 1 | 430 | 740 | 300 |  |  |
| C[C@H](NC(=O)[C@@H](Cc1ccccc1)NC(=O)OCc1ccccc1)C(=O)NC(c1ccc(C(N)N)cc1)P(=O)(Oc1ccccc1)Oc1ccccc1 (stereo partly drawn) | 4.2 | 4 |  | 1770 | 3010 |  |  |
| C[C@H](NC(=O)[C@@H](CC(=O)O)NC(=O)OCc1ccccc1)C(=O)NC(c1ccc(C(=N)N)cc1)P(=O)(Oc1ccccc1)Oc1ccccc1 (stereo partly drawn) | 6 | 0.7 |  | 240 | 2550 |  |  |
| C[C@H](NC(=O)[C@@H](CC(=O)OC(C)(C)C)NC(=O)OCc1ccccc1)C(=O)NC(c1ccc(C(=N)N)cc1)P(=O)(Oc1ccccc1)Oc1ccccc1 (stereo partly drawn) |  | 3 |  | 280 | 2000 | inactive |  |
| NC(N)c1ccc(C(NC(=O)OCc2cccc3ccccc23)P(=O)(Oc2ccccc2)Oc2ccccc2)cc1 (stereo not drawn) | 12 |  | 90 | 160 | 30 |  | inactive |
| NCCCCC(NC(=O)OCc1ccccc1)P(=O)(Oc1ccccc1)Oc1ccccc1 (stereo not drawn) | 23 | 89 |  | 1210 | 6240 |  |  |
| N=C(N)c1ccc(C(NC(=O)/C=C/c2ccco2)P(=O)(Oc2ccccc2)Oc2ccccc2)cc1 (stereo not drawn) | 32 |  | 1740 | 1740 | 360 |  | inactive |
| N=C(N)c1ccc(CC(NC(=O)OCc2ccccc2)P(=O)(Oc2ccccc2)Oc2ccccc2)cc1 (stereo not drawn) | 2.1 | 17 |  | 2750 | 24 |  |  |
| CC(C)[C@H](NC(=O)OCc1ccccc1)C(=O)NC(c1ccc(C(=N)N)cc1)P(=O)(Oc1ccccc1)Oc1ccccc1 (stereo partly drawn) | 0.7 | 21.2 |  | 6.7 | 41 |  |  |
| NC(N)c1ccc(C(NC(=O)c2cccc(Oc3ccccc3)c2)P(=O)(Oc2ccccc2)Oc2ccccc2)cc1 (stereo not drawn) | 1 |  | 470 | 340 | 50 |  | inactive |
| N=C(N)c1ccc(C(NC(=O)[C@@H]2CCCN2C(=O)CC(c2ccccc2)c2ccccc2)P(=O)(Oc2ccccc2)Oc2ccccc2)cc1 (stereo partly drawn) | 1830 |  |  | 250 | 2660 |  | inactive |
| N=C(N)c1ccc(C(NC(=O)[C@@H]2CCCN2C(=O)CCc2ccccc2)P(=O)(Oc2ccccc2)Oc2ccccc2)cc1 (stereo partly drawn) | 50 | 0.4 |  | 1510 | 1520 |  |  |
| N=C(N)c1ccc(C(NC(=O)[C@H](CCCCN)NC(=O)OCc2ccccc2)P(=O)(Oc2ccccc2)Oc2ccccc2)cc1 (stereo partly drawn) | 1 |  | 15 | 30 | 30 |  | inactive |
| C[C@H](NC(=O)[C@@H](C)NC(=O)OCc1ccccc1)C(=O)NC(c1ccc(C(=N)N)cc1)P(=O)(Oc1ccccc1)Oc1ccccc1 (stereo partly drawn) | 5 | 2 | 480 | 820 | 3620 |  |  |
| C[C@H](NC(=O)[C@H]1CCCN1C(=O)OCc1ccccc1)C(=O)NC(c1ccc(C(=N)N)cc1)P(=O)(Oc1ccccc1)Oc1ccccc1 (stereo partly drawn) | 5 | 1 |  | 380 | 240 |  |  |
| C[C@@H](O)[C@H](NC(=O)OCc1ccccc1)C(=O)NC(c1ccc(C(=N)N)cc1)P(=O)(Oc1ccccc1)Oc1ccccc1 (stereo partly drawn) | 3 |  |  | 2220 | 97 |  | inactive |
| N=C(N)c1ccc(C(NC(=O)[C@@H]2CCCN2C(=O)c2ccccc2Oc2ccccc2)P(=O)(Oc2ccccc2)Oc2ccccc2)cc1 (stereo partly drawn) | 60 | 0.9 |  | 610 | 7760 |  |  |
| NC(N)c1ccc(C(NC(=O)[C@@H]2CCCN2C(=O)CNS(=O)(=O)Cc2ccccc2)P(=O)(Oc2ccccc2)Oc2ccccc2)cc1 (stereo partly drawn) | 87 | 2 |  | 3650 | 37100 |  |  |
| N=C(N)c1ccc(C(NC(=O)[C@@H]2CCCN2C(=O)OCc2ccccc2)P(=O)(Oc2ccccc2)Oc2ccccc2)cc1 (stereo partly drawn) | 34 | 1.2 |  | 790 | 910 |  |  |
